Assay results from PMC4885108 (Journal of medicinal chemistry, 2016).
Where two headings read alike, the source gives them in different places.

Tests used:
Fast PK studies = format: in vivo; conditions: mouse, plasma, iv
In short: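 Female ICR mice (n = 2 per time point) got one tail-vein iv injection of 5, 10 or 20 mg/kg in 25% DMSO/65% propylene glycol/10% water. Plasma was precipitated with acetonitrile containing internal standard, then run by UPLC-UV or MRM against 0–50 μg/mL calibration curves. AUC and CL came from noncompartmental analysis.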

red blood cells [1] = test: Hemolysis assay; format: cell-based, human; conditions: at 64 μg/mL, Triton-X as positive control
S. aureus strains = test: MIC, all S. aureus strains tested; format: cell-based; conditions: Staphylococcus aureus, read-out: MIC for all S. aureus strains tested
In short: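 CLSI broth microdilution: 2-fold serial compound dilutions in cation-adjusted Mueller–Hinton broth, set up in triplicate. Inoculum 5 × 10^5 CFU/mL.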

S. aureus = test: MBC determination, three strains of S. aureus together; format: cell-based
Full PK study = format: in vivo, mouse; conditions: 10 mg/kg
MRSA NRS70 = test: Mouse neutropenic thigh infection model; format: in vivo; conditions: thighs harvested at 24 h
[2] = Compound levels in plasma and uninfected thighs in the neutropenic thigh model; format: in vivo, mouse; conditions: for levels in plasma / levels in the thighs (uninfected): 24 h after infection (7 h after the last dose)
S. oralis ATCC 9811 = conditions: ref 22 (Bouley et al.); cited from earlier work
S. pyogenes ATCC 49399 = conditions: ref 22 (Bouley et al.); cited from earlier work
B. cereus ATCC 13061 = conditions: ref 22 (Bouley et al.); cited from earlier work
[3] = tested on: B. licheniformis ATCC 12759; conditions: ref 22 (Bouley et al.); cited from earlier work
E. faecalis ATCC 29212 = conditions: quality control strain; ref 22 (Bouley et al.); cited from earlier work
E. faecalis 99 = conditions: vancomycin-resistant clinical isolate; ref 22 (Bouley et al.); cited from earlier work
red blood cells [4] = conditions: at 64 μg/mL; ref 22 (Bouley et al.); cited from earlier work
[5] = 10 mg/kg, fast PK AUC0–last, mice, single iv dose 10 mg/kg
[6] = 20 mg/kg subcutaneously every 8 h

Question: Which clearance at 8 h (Fast PK studies; 10 mg/kg) does the source give for N#Cc1ccc(/C=C/c2nc3ccccc3c(=O)n2-c2cccc(C(=O)NCCO)c2)cc1 [Compound 57, (E)-3-(3-(2-Hydroxyethyl)carbomylphenyl)-2-(4-cyanostyryl)quinazolin-4(3H)-one] here?
Answer: Its clearance at 8 h is 29 mL/min/kg.

Question: For CS(=O)(=O)Nc1cccc(-n2c(/C=C/c3ccc(C#N)cc3)nc3ccccc3c2=O)c1 [Compound 54, (E)-3-(3-Methylsulfonamidophenyl)-2-(4-cyanostyryl)-quinazolin-4(3H)-one], which clearance at 8 h (Fast PK studies; 5 mg/kg) is on record?
Answer: The clearance at 8 h was 162 mL/min/kg.

Question: With CC(=O)Nc1cccc(-n2c(/C=C/c3ccc(F)cc3)nc3ccccc3c2=O)c1 [Compound 42, (E)-3-(3-Acetamidophenyl)-2-(4-fluorostyryl)quinazolin-4(3H)-one] as the compound, how does the clearance (Fast PK studies; 10 mg/kg) read?
Answer: The clearance was 88 mL/min/kg.

Question: What about the AUC(0-t) (Fast PK studies; [5]) of the same compound?
Answer: Its AUC(0-t) is 4730 ng·h/mL.

Question: With CC(=O)Nc1cccc(-n2c(/C=C/c3ccc(C#N)cc3)nc3ccccc3c2=O)c1 [Compound 52, (E)-3-(3-Acetamidophenyl)-2-(4-cyanostyryl)quinazolin-4(3H)-one] as the compound, how does the clearance at 8 h (Fast PK studies; 5 mg/kg) read?
Answer: The clearance at 8 h was 131 mL/min/kg.

Question: Which results are given for CS(=O)(=O)Nc1cccc(-n2c(/C=C/c3ccc(F)cc3)nc3ccccc3c2=O)c1 [Compound 43, (E)-3-(3-Methylsulfonamidophenyl)-2-(4-fluorostyryl)-quinazolin-4(3H)-one]?
Answer: clearance (Fast PK studies; 10 mg/kg): 28 mL/min/kg; AUC(0-t) (Fast PK studies; [5]): 13700 ng·h/mL

Question: What does the source list for N#Cc1ccc(/C=C/c2nc3ccccc3c(=O)n2-c2cccc(N)c2)cc1 [Compound 50, (E)-3-(3-Aminophenyl)-2-(4-cyanostyryl)quinazolin-4(3H)-one]?
Answer: hemolysis (red blood cells [1]): some hemolysis; clearance at 8 h (Fast PK studies; 10 mg/kg): 25 mL/min/kg

Question: With CC(=O)NCc1cccc(-n2c(/C=C/c3ccc(C#N)cc3)nc3ccccc3c2=O)c1 [Compound 53, (E)-3-(3-(Acetamidomethyl)phenyl)-2-(4-cyanostyryl)-quinazolin-4(3H)-one] as the compound, how does the clearance at 8 h (Fast PK studies; 10 mg/kg) read?
Answer: Its clearance at 8 h is 35 mL/min/kg.

Question: For C#Cc1ccc(/C=C/c2nc3ccccc3c(=O)n2-c2cccc(C(=O)O)c2)cc1 [Compound 27, (E)-3-(3-Carboxyphenyl)-2-(4-ethynylstyryl)quinazolin-4(3H)-one], which MIC (S. aureus strains) is on record?
Answer: Its MIC is ≤ 0.5 µg/mL.

Question: What about the “fold difference between MIC and MBC” value (S. aureus) of the same compound?
Answer: The value was > 4 fold.

Question: And the clearance (Fast PK studies; 10 mg/kg)?
Answer: The clearance was 6.4 mL/min/kg.

Question: What about the AUC(0-t) (Full PK study; ICR, mouse, plasma, iv) of the same compound?
Answer: Its AUC(0-t) is 25700 ng·h/mL.

Question: What about the clearance (Full PK study; ICR, mouse, plasma, iv) of the same compound?
Answer: Its clearance is 6.4 mL/min/kg.

Question: And the “volume of distribution (Vd), fold higher than compound 2” value (Full PK study; mice, iv)?
Answer: The value was 10 fold.

Question: And the “Cmax after po administration, fold higher than compound 2” value (Full PK study; mice, po)?
Answer: The value was 2 fold.

Question: What about the “lowering of the bacterial load compared to the negative control” value (“lowering … compared to the negative control” below) (MRSA NRS70; [6]) of the same compound?
Answer: Its value is “statistically significant lowering of the bacterial load”.

Question: And the levels in plasma ([2]; 20 mg/kg sc every 8 h)?
Answer: The levels in plasma was 2430 ± 1640 ng/mL.

Question: What about the “levels in the thighs (uninfected)” value ([2]; 20 mg/kg sc every 8 h) of the same compound?
Answer: Its value is 220 ± 170 ng/mL.

Question: What about the “levels in thighs, fold higher than compound 2” value ([2]; 24 h after infection, 20 mg/kg sc every 8 h) of the same compound?
Answer: Its value is 9 fold.

Question: With O=C(O)c1cccc(-n2c(/C=C/c3ccc(F)cc3)nc3ccccc3c2=O)c1 [Compound 30, (E)-3-(3-Carboxyphenyl)-2-(4-fluorostyryl)quinazolin-4(3H)-one] as the compound, how does the clearance at 8 h (Fast PK studies; 20 mg/kg) read?
Answer: Its clearance at 8 h is 7.8 mL/min/kg.

Question: With N#Cc1ccc(/C=C/c2nc3ccccc3c(=O)n2-c2cccc(O)c2)cc1 [Compound 15, (E)-3-(3-Hydroxyphenyl)-2-(4-cyanostyryl)quinazolin-4(3H)-one] as the compound, how does the AUC(0-t) (Fast PK studies; 5 mg/kg) read?
Answer: Its AUC(0-t) is 450 ng·h/mL.

Question: What about the clearance at 8 h (Fast PK studies; 5 mg/kg) of the same compound?
Answer: The clearance at 8 h was 186 mL/min/kg.

Question: With CC(=O)NC[C@H]1CN(c2ccc(N3CCOCC3)c(F)c2)C(=O)O1 [linezolid, reference compound] as the compound, how does the “lowering … compared to the negative control” value (MRSA NRS70; 10 mg/kg subcutaneously every 8 h) read?
Answer: Its value is “statistically significant lowering of the bacterial load”.

Question: And the levels in plasma ([2]; 10 mg/kg sc every 8 h)?
Answer: Its levels in plasma is “not quantifiable”.

Question: What about the “levels in the thighs (uninfected)” value ([2]; 10 mg/kg sc every 8 h) of the same compound?
Answer: The value was “not quantifiable”.

Question: With N#Cc1ccc(/C=C/c2nc3ccccc3c(=O)n2-c2cccc(C(=O)O)c2)cc1 [Compound 2, (E)-3-(3-Carboxyphenyl)-2-(4-cyanostyryl)quinazolin-4(3H)-one] as the compound, how does the “fold difference between MIC and MBC” value (S. aureus) read?
Answer: Its value is > 4 fold.

Question: And the “lowering … compared to the negative control” value (MRSA NRS70; [6])?
Answer: The value was “not able to achieve statistically significant efficacy”.

Question: What about the levels in plasma ([2]; 20 mg/kg sc every 8 h) of the same compound?
Answer: The levels in plasma was 1130 ± 1070 ng/mL.

Question: And the “levels in the thighs (uninfected)” value ([2]; 20 mg/kg sc every 8 h)?
Answer: The value was 24 ± 23 ng/mL.

Question: What about the “MIC S. oralis ATCC 9811” value (S. oralis ATCC 9811) of the same compound?
Answer: Its value is >128 µg/mL.

Question: And the “MIC S. pyogenes ATCC 49399” value (S. pyogenes ATCC 49399)?
Answer: Its value is >128 µg/mL.

Question: And the “MIC B. cereus ATCC 13061” value (B. cereus ATCC 13061)?
Answer: Its value is >128 µg/mL.

Question: What about the “MIC B. licheniformis ATCC 12759” value [3] of the same compound?
Answer: The value was >128 µg/mL.

Question: And the “MIC E. faecalis ATCC 29212” value (E. faecalis ATCC 29212)?
Answer: Its value is >128 µg/mL.

Question: And the “MIC E. faecalis 99” value (E. faecalis 99)?
Answer: Its value is >128 µg/mL.

Question: What about the hemolysis (red blood cells [4]) of the same compound?
Answer: The hemolysis was <1%.

Question: What does the source list for O=c1c2ccccc2nc(/C=C/c2ccc(F)cc2)n1-c1cccc(O)c1 [Compound 5, (E)-3-(3-Hydroxyphenyl)-2-(4-fluorostyryl)quinazolin-4(3H)-one]?
Answer: hemolysis (red blood cells [1]): no significant hemolytic activity; clearance (Fast PK studies; 5 mg/kg): 11 mL/min/kg; clearance at 8 h (Fast PK studies; 5 mg/kg): 10.7 mL/min/kg
